Measured values as given in ChEMBL document CHEMBL5131470, “Structure-activity and structure-property relationship studies of spirocyclic chromanes with antimalarial activity” (Bioorg Med Chem, 2022).
≈ marks a conversion by molar mass, not a printed value.

Tests used:
[1] = tested on: Plasmodium falciparum; test: Antimalarial activity against chloroquine-resistant Plasmodium falciparum Dd2 assessed as inhibition of parasite growth incubated for 72 hrs by SYBR green I-based DNA quantification assay; type: functional, organism-based; conditions: Dd2, 72 h
[2] = Octanol-water distribution coefficient, logD of the compound at pH 3 by HPLC-based analysis; type: physicochemical
[3] = Cytotoxicity against human HepG2 cells assessed as reduction in cell viability incubated for 48 hrs by MTS assay; type: toxicity, cell-based
Outline: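 HepG2 human hepatoma cells were seeded at 2,500 cells/well in 384-well plates and incubated 24 h. Serial compound dilutions (0–40 μM range) were added, then cells were incubated a further 48 h.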

[4] = Aqueous solubility of the compound at pH 2 by HPLC analysis; type: physicochemical; conditions: aqueous solution
Outline: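 Aqueous solubility was measured at pH 2.0 with an in-house HPLC assay. Values are reported as bins: ≤10 μM, 10–20 μM, 20–40 μM, 40–80 μM and ≥80 μM.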

[5] = Octanol-water distribution coefficient, logD of the compound at pH 7.4 by HPLC-based analysis; type: physicochemical
[6] = Aqueous solubility of the compound at pH 6.5; conditions: aqueous solution
[7] = Selectivity index, ratio of EC50 for cytotoxicity against human HepG2 cells to EC50 for antimalarial activity against chloroquine-resistant Plasmodium falciparum Dd2; type: toxicity, cell-based; conditions: read-out: Ratio EC50
Outline: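 Human HepG2 hepatoma cells were seeded at 2,500 cells/well and grown 24 h. Serial dilutions of compound (0–40 μM) were then added for another 48 h. […] SI = EC50(HepG2)/EC50(Dd2).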

[8] = tested on: Plasmodium falciparum; test: Antiplasmodial activity against chloroquine-sensitive Plasmodium falciparum D6 assessed as inhibition of parasite growth incubated for 48 hrs by time zero-[3H]hypoxanthine incorporation assay; type: functional, organism-based
[9] = tested on: Plasmodium falciparum; test: Antiplasmodial activity against artemisinin-resistant Plasmodium falciparum ARC08-022 assessed as inhibition of parasite growth incubated for 48 hrs by time zero-[3H]hypoxanthine incorporation assay; type: functional, organism-based

Row | SMILES | EC50 [1] [nM] | logD [2] | EC50 at 48 h [3] [nM] | solubility [4] [µM] | logD [5] | solubility [6] [µM] | selectivity ratio [7] | EC50 [8] [nM] | EC50 [9] [nM]
1 | O=C1CC2(CCN(CC(O)c3ccc(Cl)c(Cl)c3)CC2)Oc2c1ccc1ccccc21 (stereo not given) | > 2500 | – | – | – | – | – | – | – | –
2 | OC1CC2(CCNCC2)Oc2c1ccc1ccccc21 (stereo not given) | 510 | 2.04 | > 20000 | 40 (≈ 10.8 µg/mL) | 2.46 | ≤ 10 | > 54.5 | – | –
3 | OC1CC2(CCN(CCCc3ccccc3)CC2)Oc2c1ccc1ccccc21 (stereo not given) | 650 | – | 1000 | – | – | – | 2 | – | –
4 | O=C(CN1CCC2(CC1)CC(O)c1ccc3ccccc3c1O2)c1ccc(F)c(F)c1 (stereo not given) | > 2500 | 1.53 | 33000 | 20 (≈ 8.47 µg/mL) | 0.89 | 20 (≈ 8.47 µg/mL) | < 6.7 | – | –
5 | OC1CC2(CCN(Cc3ccccc3)CC2)Oc2c1ccc1ccccc21 (stereo not given) | 930 | – | 6000 | – | – | – | 5.7 | – | –
6 | O[C@@H]1CC2(CCN(C[C@H](O)c3ccc(F)c(F)c3)CC2)Oc2c1ccc1ccccc21 | 1060 | – | 17000 | – | – | – | 16 | – | –
7 | OC1C[C@]2(CCCN(CCc3ccc(F)c(F)c3)C2)Oc2c1ccc1ccccc21 (stereo not given in full) | > 2500 | – | 6000 | – | – | – | 1.9 | – | –
8 | Fc1ccc(CCN2CCC3(C=Cc4ccc5ccccc5c4O3)CC2)cc1F | 1980 | – | 13000 | – | – | – | 7.2 | – | –
9 | OC(CN1CCC2(CCc3ccc4ccccc4c3O2)CC1)c1ccc(F)c(F)c1 (stereo not given) | 530 | 3.05 | > 20000 | 40 (≈ 16.4 µg/mL) | 4 | ≤ 10 | > 10.4 | 310 | 970
10 | O=C1CC2(CCN(CCc3ccc(Cl)c(Cl)c3)CC2)Oc2c1ccc1ccccc21 | > 2500 | – | – | – | – | – | – | – | –
11 | O=C1C[C@@]2(CCCN(CCc3ccc(F)c(F)c3)C2)Oc2c1ccc1ccccc21 | 330 | – | 14000 | – | – | – | 34.2 | – | –
12 | CCN1CCC[C@]2(CC(O)c3ccc4ccccc4c3O2)C1 (stereo not given in full) | > 2500 | – | > 20000 | – | – | – | > 7.6 | – | –
13 | O=C(CN1CCC2(CCc3ccc4ccccc4c3O2)CC1)c1ccc(F)c(F)c1 | > 2500 | – | > 20000 | 20 (≈ 8.15 µg/mL) | – | 20 (≈ 8.15 µg/mL) | – | – | –
14 | c1ccc(CCCN2CCC3(CCc4ccc5ccccc5c4O3)CC2)cc1 | 1410 | – | > 20000 | – | – | – | > 45.6 | – | –
15 | c1ccc2c3c(ccc2c1)CCC1(CCNCC1)O3 | > 2500 | 1.97 | > 20000 | 40 (≈ 10.1 µg/mL) | 2.33 | 20 (≈ 5.07 µg/mL) | 4 | – | –
16 | c1ccc(CCN2CCC3(CCc4ccc5ccccc5c4O3)CC2)cc1 | 2060 | – | > 20000 | – | – | – | > 9.6 | – | –
17 | OC1CC2(CCN(CCc3ccc(F)c(F)c3)CC2)Oc2c1ccc1ccccc21 (stereo not given) | 530 | 2.62 | > 20000 | ≥ 80 | 3.15 | ≥ 80 | > 32.5 | – | –
18 | OC1CC2(CCN(CCc3ccccc3)CC2)Oc2c1ccc1ccccc21 (stereo not given) | 320 | – | > 20000 | – | – | – | > 68.9 | – | –
19 | O=C1C[C@@]2(CCCNC2)Oc2c1ccc1ccccc21 | 630 | – | 5000 | – | – | – | 9 | – | –
20 | CCN1CCC2(C=Cc3ccc4ccccc4c3O2)CC1 | 1140 | – | 12000 | – | – | – | 9.7 | – | –
21 | CCN1CCC[C@@]2(CC(O)c3ccc4ccccc4c3O2)C1 (stereo not given in full) | 630 | – | > 20000 | – | – | – | > 28.8 | – | –
22 | c1cc2c(c3c1CCCC3)OC1(CCNCC1)CC2 | > 2500 | – | > 20000 | – | – | – | 4 | – | –
23 | OC1C[C@@]2(CCCN(CCc3ccc(F)c(F)c3)C2)Oc2c1ccc1ccccc21 (stereo not given in full) | 610 | – | > 20000 | – | – | – | > 34.5 | – | –
24 | O=C1CC2(CCN(C(=O)Cc3ccc(F)c(F)c3)CC2)Oc2c1ccc1ccccc21 | > 2500 | 4 | 18000 | – | 4.03 | ≤ 10 | < 3.6 | – | –
25 | c1ccc(CN2CCC3(CCc4ccc5ccccc5c4O3)CC2)cc1 | > 2500 | – | > 20000 | – | – | – | 4 | – | –
26 | O=C(CN1CCC2(CC1)CC(=O)c1ccc3ccccc3c1O2)c1ccc(F)c(F)c1 | 1300 | 1.52 | 4000 | 40 (≈ 16.9 µg/mL) | 1.82 | 40 (≈ 16.9 µg/mL) | 2.7 | – | –

Row | SMILES | EC50 [1] [nM] | logD [2] | EC50 at 48 h [3] [nM] | solubility [4] [µM] | logD [5] | solubility [6] [µM] | selectivity ratio [7] | EC50 [8] [nM] | EC50 [9] [nM]
27 | OC1CC2(CCN(CCc3ccc(Cl)c(Cl)c3)CC2)Oc2c1ccc1ccccc21 (stereo not given) | 2100 | – | – | – | – | – | – | 1320 | 2010
28 | Fc1ccc(CCN2CCC3(CCc4ccc5ccccc5c4O3)CC2)cc1F | 1910 | 3.29 | > 20000 | 20 (≈ 7.87 µg/mL) | 4.51 | – | 4 | – | –
29 | CCN1CCC2(CC1)CC(O)c1ccc3ccccc3c1O2 (stereo not given) | > 2500 | 1.51 | 16000 | 20 (≈ 5.95 µg/mL) | 1.88 | 20 (≈ 5.95 µg/mL) | 3.2 | – | –
30 | O=C(Cc1ccc(F)c(F)c1)N1CCC2(CCc3ccc4ccccc4c3O2)CC1 | > 2500 | 4.02 | 5000 | – | 4.04 | – | < 1 | – | –
31 | O[C@H](CN1CCC2(CC1)C[C@@H](O)c1ccc3ccccc3c1O2)c1ccc(F)c(F)c1 | > 2500 | – | 17000 | – | – | – | < 7 | – | –
32 | c1ccc2c3c(ccc2c1)CCC1(CCN(CCC2CCCCC2)CC1)O3 | 1470 | – | 2000 | 40 (≈ 14.5 µg/mL) | 4.74 | – | 1.1 | – | –
33 | O=C1CC2(CCNCC2)Oc2c1ccc1ccccc21 | 2270 | 1.48 | 7000 | ≥ 80 | 1.78 | ≥ 80 | 3.2 | – | –
34 | O=C1CC2(CCN(CCC3CCCCC3)CC2)Oc2c1ccc1ccccc21 | 710 | 2.99 | 16000 | 20 (≈ 7.55 µg/mL) | 4.5 | 10 (≈ 3.78 µg/mL) | 31.2 | – | –
35 | Fc1ccc(CCN2CCC3(CCc4ccc5c(c4O3)CCCC5)CC2)cc1F | > 2500 | – | > 20000 | – | – | – | 4 | – | –
36 | CCN1CCC2(CC1)CC(=O)c1ccc3ccccc3c1O2 | > 2500 | 1.65 | 18000 | ≥ 80 | 2.19 | ≥ 80 | 4.7 | – | –
37 | O[C@@H](CN1CCC2(CC1)C[C@H](O)c1ccc3ccccc3c1O2)c1ccc(F)c(F)c1 | 1290 | – | > 20000 | – | – | – | > 15 | – | –
38 | O=C1C[C@]2(CCCN(CCc3ccc(F)c(F)c3)C2)Oc2c1ccc1ccccc21 | 1840 | – | 10000 | – | – | – | 5.8 | – | –
39 | O=C1CC2(CCN(CCCc3ccccc3)CC2)Oc2c1ccc1ccccc21 | 480 | – | > 20000 | – | – | – | > 36.5 | – | –
40 | OC(CN1CCC2(CC1)CC(O)c1ccc3ccccc3c1O2)c1ccc(Cl)c(Cl)c1 (stereo not given) | 1840 | – | – | – | – | – | – | – | –
41 | O=C1CC2(CCN(CCc3ccccc3)CC2)Oc2c1ccc1ccccc21 | 530 | – | 8000 | – | – | – | 14 | – | –
42 | O=C1C[C@]2(CCCNC2)Oc2c1ccc1ccccc21 | 1200 | – | 4000 | – | – | – | 2.4 | – | –
43 | O[C@H](CN1CCC2(CC1)C[C@H](O)c1ccc3ccccc3c1O2)c1ccc(F)c(F)c1 | 1790 | – | > 20000 | – | – | – | 11 | – | –
44 | O=C(Cc1ccc(F)c(F)c1)N1CCC2(CC1)CC(O)c1ccc3ccccc3c1O2 (stereo not given) | > 2500 | 2.04 | 5000 | – | 2.46 | – | < 1 | – | –
45 | O=C1CC2(CCN(Cc3ccccc3)CC2)Oc2c1ccc1ccccc21 | > 2500 | – | 11000 | – | – | – | 4 | – | –
46 | O=C1CC2(CCN(CC(O)c3ccc(F)c(F)c3)CC2)Oc2c1ccc1ccccc21 (stereo not given) | 850 | 2.79 | > 20000 | ≥ 80 | 4.51 | ≤ 10 | > 6.1 | – | –
47 | CCN1CCC2(CCc3ccc4c(c3O2)CCCC4)CC1 | > 2500 | – | 5000 | – | – | – | < 1 | – | –
48 | CCN1CCC2(CCc3ccc4ccccc4c3O2)CC1 | 550 | 2.17 | > 20000 | ≤ 10 | 2.88 | ≤ 10 | > 52.1 | – | –
49 | CCN1CCC[C@@]2(CC(=O)c3ccc4ccccc4c3O2)C1 | > 2500 | – | 8000 | – | – | – | < 1.6 | – | –
50 | CCN1CCC[C@]2(CC(=O)c3ccc4ccccc4c3O2)C1 | > 2500 | – | 5000 | – | – | – | 1.3 | – | –
51 | C1=CC2(CCNCC2)Oc2c1ccc1ccccc21 | 490 | – | > 20000 | – | – | – | > 45.6 | – | –
